Measured values from ChEMBL document CHEMBL4316660, “Isarubrolones Containing a Pyridooxazinium Unit from Streptomyces as Autophagy Activators” (J Nat Prod, 2019).
Activity calls are given as the source filed them. No cut-off for these calls is given here.

How the values were obtained:
Assay type in all cases: functional, cell-based
[1] = system: HepG2; assay: Induction of autophagy in human HepG2 cells assessed as increase in ATG4b protein level up to 20 uM measured after 24 hrs by Western blot analysis
How it was run: (§1)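 HepG2 cells exposed 24 h to test agent at final 1, 5, 10 or 20 μM. Lysis in RIPA buffer with protease inhibitor cocktail. Proteins resolved on 12% SDS-PAGE, blotted to nitrocellulose, and probed with antibodies to LC3B, P62, ATG5, ATG7, ATG4a and ATG4b. GAPDH served as loading control. Autophagosome formation was read as the LC3B II/I ratio.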

[2] = system: HepG2; assay: Induction of autophagy in human HepG2 cells assessed as increase in LC3B2/1 ratio up to 20 uM measured after 24 hrs by Western blot analysis; how it was run: as §1
[3] = system: HepG2; assay: Induction of autophagy in human HepG2 cells assessed as increase in ATG7 protein level up to 20 uM measured after 24 hrs by Western blot analysis; how it was run: as §1
[4] = system: HepG2; assay: Induction of autophagy in human HepG2 cells assessed as increase in ATG5 protein level up to 20 uM measured after 24 hrs by Western blot analysis; how it was run: as §1
[5] = system: HepG2; assay: Induction of autophagy in human HepG2 cells assessed as decrease in ATG4a protein level up to 20 uM measured after 24 hrs by Western blot analysis; how it was run: as §1
[6] = system: HepG2; assay: Induction of autophagy in human HepG2 cells assessed as decrease in P62 protein level measured after 24 hrs by Western blot analysis; how it was run: as §1
[7] = system: A549; assay: Cytotoxicity against human A549 cells by MTT assay
[8] = system: HepG2; assay: Cytotoxicity against human HepG2 cells by MTT assay
[9] = system: HCT-116; assay: Cytotoxicity against human HCT116 cells by MTT assay
[10] = system: NCI-H460; assay: Cytotoxicity against human H460 cells by MTT assay

Row | SMILES | Activity [1] | Activity [2] | Activity [3] | Activity [4] | Activity [5] | Activity [6] | IC50 [7] | IC50 [8] | IC50 [9] | IC50 [10]
1 | CCCC(=O)C1=C2C=C(C)Oc3c4c(c(=O)cc(c32)C1=O)[C@]1(O)[C@H](O4)O[C@H](C)[C@@H](OC)[C@H]1O | Active | Active | Active | Active | Active | Dose-dependent effect | – | – | – | –
2 | CC[C@@H](O)C(=O)C1=C2C=C(C)Oc3c4c(c(=O)cc(c32)C1=O)[C@]1(O)[C@H](O4)O[C@H](C)[C@@H](OC)[C@H]1O | Active | Active | Active | Active | Active | Dose-dependent effect | – | – | – | –
3 | CC[C@H]1O[C@@](C)(O)C[n+]2c(C)cc3c(c21)C(=O)c1cc(=O)c2c(c(O)c1-3)O[C@@H]1O[C@H](C)[C@@H](OC)[C@@H](O)[C@]21O | Active | Active | Active | Active | Active | Dose-dependent effect | 190 to 530 µM | 190 to 530 µM | 190 to 530 µM | 190 to 530 µM
4 | CC[C@@H](O)c1nc(C)cc2c1C(=O)c1cc(=O)c3c(c(O)c1-2)O[C@@H]1O[C@H](C)[C@@H](OC)[C@@H](O)[C@]31O | Active | Active | Active | Active | Active | Dose-dependent effect | 770 to 1800 µM | 770 to 1800 µM | 770 to 1800 µM | 770 to 1800 µM
5 | CC[C@H]1OC(=O)C[n+]2c(C)cc3c(c21)C(=O)c1cc(=O)c2c(c(O)c1-3)O[C@@H]1O[C@H](C)[C@@H](OC)[C@@H](O)[C@]21O | Active | Active | Active | Active | Active | Dose-dependent effect | – | – | – | –
